Most compounds without a hit are left out; they make up all but 3.7% or so of the library.
TAAR1 antag = antagonists of human TAAR1 | AID 624466 | 360,000 compounds, 1.5% hits | inhibition, % at 3 µM | Q96RJ0 | CHO RD-HGA16 TAAR1, Fluo-8 calcium fluorescence, antagonist;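 active = inhibition above a per-plate cutoff, the mean inhibition of test compounds on that plate plus 3 SD, cut at about 49% in these data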;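 note: 0% = DMSO plus EC80 beta-PEA response and 100% = DMSO alone without agonist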
Target sequence (Q96RJ0 whole entry, looked up): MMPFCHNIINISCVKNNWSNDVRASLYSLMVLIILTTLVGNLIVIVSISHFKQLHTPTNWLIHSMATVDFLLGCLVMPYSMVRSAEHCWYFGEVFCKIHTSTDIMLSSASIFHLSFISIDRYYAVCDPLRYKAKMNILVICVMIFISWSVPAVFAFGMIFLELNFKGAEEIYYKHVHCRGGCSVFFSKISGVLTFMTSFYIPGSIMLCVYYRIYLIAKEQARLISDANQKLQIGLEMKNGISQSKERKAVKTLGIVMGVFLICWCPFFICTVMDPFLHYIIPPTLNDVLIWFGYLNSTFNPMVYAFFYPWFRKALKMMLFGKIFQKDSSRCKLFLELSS
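Assay system: RD-HGA16 CHO cells with stable hTAAR1 and Gα16 / Reagent: EC80 β-phenethylamine stimulus / Doses: 3 µM, single point / Timing: dye loading 75 min at 37 °C, then 30 min room temperature / Measured by: Fluo-8 intracellular calcium dye fluorescence, real-time kinetic reads / Controls: vehicle wells and EC80 agonist wells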
rCAG binder = binds r(CAG) RNA repeats; 370,000 compounds, 1.3% hits; r(CAG) RNA repeat, TO-PRO-1 dye displacement fluorescence; inhibition, % at 3 µM; AID 651821;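 active = inhibition above the plate cutoff, the mean of all test compounds on that plate plus 3 SD, cut at about 35% in these data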;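 note: 0% = DMSO alone and 100% = 100 µM mitoxantrone as full dye displacement; higher means more dye released from RNA so lower well fluorescence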
HCV NS3 hel inh = HCV NS3 helicase inhibition; NS3 helicase DNA unwinding, Cy5 molecular beacon fluorescence; inhibition, % at 10.9 µM; 290,000 compounds, 0.56% hits; AID 1800;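 active = inhibition above the mean of all tested compounds plus 3 SD, set per campaign, cut at about 35% in these data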;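 note: 0% = DMSO wells and 100% = thioflavine S control wells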
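assay system = NS3 helicase fragment of HCV | buffer or medium = MOPS pH 6.5, MgCl2, DTT, Tween20, BSA | timing = 60 min unwinding reaction at 25 °C after ATP addition | signal = Cy5 beacon fluorescence read at start and 1 h | read-out basis = % inhibition of unwinding | control set = low DMSO, high thioflavine S at 110 µM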
HCV core dimer = blocks dimerization of HCV core protein; TR-FRET GST/Flag-core106 dimerization, 1536-well; inhibition, % at 5 µM; 300,000 compounds, 0.33% hits;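 active = inhibition above the mean of all tested compounds plus 3 SD, set per screening campaign, cut at about 45% in these data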
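System: GST/Flag-tagged HCV core106 proteins. Incubation: compound-protein-antibody incubation 4 h at 22.5 °C. Technique: HTRF with 340 nm excitation, 617/671 nm emission. Medium: KF-containing HEPES buffer, pH 7.45, DTT, CHAPS, BSA. Read-out: inhibition (%) from 671 over 617 nm ratio. Also added: Eu(K)-anti-GST 90 ng/mL plus XL665-anti-Flag 1 µg/mL.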
TAAR1 agonist = agonists of human TAAR1. Q96RJ0. CHO RD-HGA16 TAAR1, Fluo-8 calcium fluorescence; vehicle wells 0%, saturating PEA agonist 100%. activation, % at 3 µM. 360,000 compounds, 0.99% hits. AID 624467;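 active = activation above the mean activation of all test compounds in the run plus 3 SD, cut at about 38% in these data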
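System: CHO RD-HGA16 cells carrying human TAAR1 plus Gα16; Incubation: 17-24 h seeding, 75 min 37 °C dye, 30 min RT; Measured by: Fluo-8 fluorescence, 5 s baseline then 140 s kinetic read; Control set: DMSO and PEA EC100; Replication: single well for each compound.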
Active calls of the source: *; · = no result shown.

SMILES	TAAR1 antag	rCAG binder	HCV NS3 hel inh	HCV core dimer	TAAR1 agonist
C=CCN(C(=O)[C@@H](CCCC)[C@@H](O)c1ccc2ccccc2c1)c1ccccc1	·	0.2	·	·	·
N=C1/C(=C/c2ccco2)C(=O)N=C2SC(CC(=O)N3CCCC3)=NN12	-20.5	23.9	25.5	7.6	1.3
Cc1ccc(N2C(=O)[C@@H]3[C@H](C2=O)C2CCCN2[C@@H]3C(=O)c2ccccc2)cc1 (stereo partly drawn)	11.0	13.7	24.1	57.6*	6.5
CC(=O)c1cccc(S(=O)(=O)N2CCN(c3nc4cc(C)cc(C)c4cc3C#N)CC2)c1	-3.1	3.2	0.5	70.2*	9.8
C=CC[C@@H](Cc1ccc(F)cc1)C(=O)OC[C@H]1CCCN1C(=O)[C@H](CC=C)CC(=O)N[C@H](CO)Cc1ccccc1	50.0*	-4.5	·	·	12.7
C=CCn1c(SCC(=O)Nc2sc3c(c2C#N)CCC3)nnc1C1COc2ccccc2O1 (stereo not drawn)	4.2	10.8	9.3	47.1*	3.6
CCN(CC)c1ccc(-c2c(C#N)c(N)nc(OC)c2C#N)cc1	56.5*	4.3	-7.0	6.3	32.6
COC(=O)c1cc2c(c3c4cc(OC)ccc4n(S(=O)(=O)c4ccccc4)c13)C(=O)N(Cc1ccc(C(F)(F)F)cc1)C2	7.7	9.1	·	·	-1.6
COC(=O)[C@]12C[C@H](CC(=O)NCc3cccs3)C(=O)N(Cc3cccc4ccccc34)C1=C[C@H](C(C)(C)C)O[C@@H]2C	·	2.5	·	·	·
COc1ccc(OC)c(N(CC(=O)NCCSCc2ccco2)S(=O)(=O)c2ccc(OC)c(OC)c2)c1	79.3*	-1.0	-6.5	7.4	13.4
CN(CC(=O)NC(=O)NCc1ccccc1)CC(=O)Nc1ccc(Cl)c(C(F)(F)F)c1	3.0	-2.5	·	-1.2	12.5
COC(=O)C1CN(Cc2ccc(Cl)cc2)CCS(=O)(=O)N1Cc1cn(Cc2ccc(OC)cc2)nn1 (stereo not drawn)	·	0.7	·	·	·
Cn1ncc2c(Nc3ccc([N+](=O)[O-])cc3)nc(Cl)nc21	-1.8	7.8	-6.1	·	40.7*
CN(C)S(=O)(=O)c1cc(NC(=O)c2cc(=O)c3ccccc3o2)ccc1Cl	46.7	11.3	-12.7	2.2	43.8*
O=C(NCC1CCN(C(=O)C(=O)c2cccs2)CC1)c1ccncc1	15.9	2.2	·	·	1.6
CCOC(=O)C1CCN(c2cc3c(cc2NC(=O)c2ccccc2F)n(C)c(=O)n3C)CC1	7.3	2.4	-9.2	8.5	4.3
COc1ccc(-c2coc3c(C(=O)NCc4ccc(OC)c(OC)c4)cccc23)c(C)c1	56.0*	7.0	·	·	4.1
C=CCN(c1ccccc1)S(=O)(=O)c1ccc2c(c1)NC(=O)C(C)S2 (stereo not drawn)	13.2	-1.7	-17.1	-5.9	3.1
CC(=O)NC(=S)Nc1ccccc1N1CCN(C(=O)c2ccccc2)CC1	6.4	-8.8	-4.1	-0.2	14.8
Oc1ccc(CCNc2ncnc3ccc(Cl)cc23)cc1	51.1*	2.3	-9.7	5.8	5.5
Cc1cccc(-n2nc3c(c2NC(=O)c2ccco2)CSC3)c1C	-2.9	25.4	5.6	49.4*	8.4
Cc1[nH]c2ccccc2c1C(c1ccccn1)N1CCCC1 (stereo not drawn)	12.8	-1.0	-9.6	1.1	0.0
CC(=O)N1CCN(c2ccc(NC(=O)c3ccc(Cl)cc3)cc2)CC1	15.2	-2.8	6.2	-10.4	2.6
COc1ccc(C(O)c2nc(-c3ccc(N(C)C)cc3)cs2)cc1 (stereo not drawn)	40.2	5.9	·	·	49.1*
Nc1cc(=O)[nH]c(SCc2cccc3ccccc23)n1	18.8	6.5	-6.3	8.6	10.7
SMILES	TAAR1 antag	rCAG binder	HCV NS3 hel inh	HCV core dimer	TAAR1 agonist
C=CCN1C(=O)[C@@H](CC(=O)N2CCSCC2)[C@]2(C(=O)OC)CCCCC=C12	·	6.9	·	·	·
CC(/C=C1\SC(=S)N(CC(=O)N2CCN(c3ccccc3)CC2)C1=O)=C\c1ccccc1	-8.6	7.7	10.5	49.9*	2.5
O=C(Nc1cccc([N+](=O)[O-])c1)c1ccc(CSc2ccccc2)cc1	52.2*	5.5	-1.7	2.5	14.8
Cc1c2cnn(CC(=O)Nc3c(F)c(F)cc(F)c3F)c(=O)c2c(C)n1Cc1ccccc1F	13.7	17.6	17.1	55.3*	-1.5
Cc1ccc(NC(=O)Cc2nnc(SCC(=O)Nc3ccccc3)n2C)cc1	-9.7	4.3	-3.9	-4.1	0.9
C=CCN1C(C(=O)OC)CN(Cc2cn(Cc3ccc(OC)cc3)nn2)CCS1(=O)=O (stereo not drawn)	·	1.1	·	·	·
O=C(CSc1n[nH]c(-c2ccccc2)n1)NC1CCCCC1	3.0	-1.8	3.9	-6.8	-0.1
Cc1ccccc1Cn1nc(C)c(NC(=O)c2noc3c2CC(C(C)(C)C)CC3)c1C (stereo not drawn)	-11.9	-5.7	7.5	7.5	6.1
CCOC(=O)C1=C(COC(=O)/C=C/c2ccccc2F)NC(=O)NC1C (stereo not drawn)	55.9*	-8.2	·	0.1	22.9
CC(=O)C1=C(O)C(=O)N(CC(=O)O)C1c1ccccc1Cl (stereo not drawn)	·	·	2.1	0.7	·
O=C(CSc1nnnn1C1CC2CCC1C2)Nc1ccnc2ccccc12 (stereo not drawn)	52.2*	0.7	3.6	8.6	25.2
CCn1c(C)cc(/C=C2\NC(=O)N(CC(=O)Nc3ccc(F)cc3)C2=O)c1C	4.7	8.6	-1.1	-3.6	-0.9
COc1ccc2c(C#CCCO)c(-c3ccc(S(C)(=O)=O)cc3)sc2c1	62.3*	8.8	·	·	20.5
O=C(Nc1ccccc1N1CCOCC1)c1cccc(S(=O)(=O)Nc2ccccc2F)c1	22.7	36.6*	·	·	-0.3
Cc1cc(C)cc(-n2c(C)cc(C(=O)CSc3nnnn3C)c2C)c1	43.9	-6.4	10.4	9.3	38.4*
COc1cccc(NC(=O)CCc2nc(-c3ccccc3F)no2)c1	5.1	-0.1	-6.6	0.3	7.4
O=C(Cc1ccccc1)NC1CCCCN(Cc2cccc(Cl)c2)C1=O (stereo not drawn)	·	-0.5	·	·	·
O=C(N=C1N(Cc2ccccc2)[C@@H](Cc2ccccc2)[C@]2(C=C3CCCCC3n3c(=O)n(-c4ccccc4)c(=O)n32)N1C(=O)OCc1ccccc1)c1ccccc1 (stereo partly drawn)	·	15.4	·	·	·
Cc1nn(-c2ccccc2)c(Cl)c1/C=N/NC(=O)OC(C)(C)C	53.8*	-6.9	-6.4	-2.1	12.5
Cc1ccc(S(=O)(=O)n2ccc3c(OCCOCCSCC(NC(=O)OC(C)(C)C)C(=O)O)cccc32)cc1 (stereo not drawn)	12.0	47.7*	-66.4	8.5	2.3
CC1(C)Cc2c(sc(NC(=O)c3ccc(C(=O)c4ccccc4)cc3)c2C(N)=O)C(C)(C)N1	16.6	8.5	-82.2	-2.1	46.4*
CCCSc1nnc(-c2ccco2)n1C	·	3.3	·	·	·
CCOc1nc2ccccc2nc1NS(=O)(=O)c1ccccc1	2.0	6.4	8.0	1.0	2.1
CN(Cc1ccccc1F)C(=O)C1C2C=CC3(CN(Cc4ccccc4)C(=O)C13)O2 (stereo not drawn)	·	-0.4	·	·	·
CC(C)(C)C(=O)Cn1ncc(Cl)c(Cl)c1=O	-8.8	-0.9	11.0	·	11.0

Screening data from PubChem.
